# Reference: ChEMBL document CHEMBL2176900, “Design and synthesis of a novel series of bicyclic heterocycles as potent γ-secretase modulators” (J Med Chem, 2012)
# How the values were obtained:
# [1] = molecular target: Voltage-gated inwardly rectifying potassium channel KCNH2 (Homo sapiens, UniProt Q12809); assay: Displacement of [3H]dofetilide to human ERG expressed in HEK293 cells; assay type: cell-based
# [2] = Thermodynamic solubility in 0.01N HCl; conditions: read-out: Therm_solubility
# Rattus norvegicus [3] = assay: Antialzheimer activity in Sprague-Dawley rat assessed as amyloid beta 37 level in CSF at 10 mg/kg, po at 4 hrs by ELISA relative to control; assay type: functional
# Summary of the method: (§1)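 Male Sprague-Dawley rats (180-220 g), fasted overnight, were given 10 mg/kg by gastric intubation as a 5 mg/mL suspension in 0.5% methocellulose. At 2, 4, 7 and 25 h, 50 μL CSF was taken from the cisterna magna under isoflurane, then brain was collected. Aβ37/38/40/42 were measured by MesoScale Discovery sandwich immunoassays. Results are mean % change versus T = 0 h, n = 5.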
# Mus musculus [4] = assay: Antialzheimer activity in CD1 mouse assessed as amyloid beta 42 level in brain at 10 mg/kg, po at 48 hrs by ELISA relative to control; assay type: functional
# Summary of the method: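 Male CD1 mice, fasted overnight, received a single 10 or 30 mg/kg oral dose. Brain was sampled at an added 48 h time point. The DEA-soluble brain fraction was neutralized and Aβ42 was measured by sandwich ELISA with fluorogenic read-out. Values are % versus vehicle.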
# [5] = Drug metabolism in rat liver microsomes at 1 uM after 15 mins by ion-trap mass spectrophotometry; assay type: ADME, Microsome; conditions: read-out: Drug metabolism
# Mus musculus [6] = assay: Antialzheimer activity in CD1 mouse assessed as amyloid beta 42 level in brain at 30 mg/kg, po at 8 hrs by ELISA relative to control; assay type: functional
# Summary of the method: (§2)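 Male CD1 SPF mice, fasted overnight, got a single oral dose of 10 or 30 mg/kg. At each time point the right brain hemisphere was homogenized in 0.4% DEA/50 mM NaCl with protease inhibitors and spun at 221300g for 50 min. The supernatant was neutralized with Tris-HCl pH 6.8. Aβ38 or Aβ42 was read by sandwich ELISA with a fluorogenic peroxidase substrate (ex 320/em 420 nm). Results are mean % change versus T = 0 h, n = 4.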
# [7] = Fraction unbound in rat plasma; assay type: ADME, cell-free
# [8] = Thermodynamic solubility in fasted state simulated intestinal fluid; assay type: physicochemical; conditions: read-out: Therm_solubility
# Summary of the method: (§3)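 Thermodynamic solubility was measured in pH 4.0 and pH 7.4 buffers, 0.01 N HCl, and fasted-state and fed-state simulated intestinal fluids (FaSSIF, FeSSIF). Results are in […].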
# [9] = Fraction unbound in dog plasma; assay type: ADME, cell-free, Canis lupus familiaris
# MDR1 [10] = assay: Apparent permeability from apical to basal side of pig LLCPK1 cells expressing MDR1; assay type: ADME, cell-based, Sus scrofa; conditions: LLC-PK1
# [11] = Thermodynamic solubility in buffer at pH 7.4; assay type: physicochemical; conditions: read-out: Therm_solubility; summary of the method: as §3
# [12] = Oral bioavailability in CD1 Swiss mouse at 10 mg/kg; assay type: ADME, organism-based; conditions: in vivo
# [13] = Plasma concentration in beagle dog at 20 mg/kg, po at 24 hrs; assay type: ADME, organism-based, Canis lupus familiaris; design: dose 20 mg/kg, route oral
# Brain [14] = assay: Drug uptake in CD1 mouse brain at 30 mg/kg, po at 48 hrs by LC-MS/MS analysis; assay type: ADME, organism-based; design: dose 30 mg/kg, route oral; conditions: in vivo, BLD = below limit of detection
# Summary of the method: (§4)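 Overnight-fasted male CD1 mice received one oral dose (10 or 30 mg/kg) in 20% Captisol. After sacrifice, the left brain hemisphere was stored at −18 °C. Compound level was quantified by a qualified LC-MS/MS method, alongside EDTA plasma spun at 1900g, 4 °C. n = 4 per time point.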
# [15] = Plasma concentration in CD1 mouse at 10 mg/kg, po at 8 hrs by LC-MS/MS analysis; assay type: ADME, organism-based; design: dose 10 mg/kg, route oral
# Summary of the method: (§5)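 Mice received a single 10 or 30 mg/kg oral dose. Plasma was sampled at several time points up to 48 h, with EDTA plasma obtained by centrifugation at 1900g, 10 min, 4 °C. Compound was quantified by LC-MS/MS, n = 4.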
# Brain [16] = assay: Drug uptake in CD1 mouse brain at 10 mg/kg, po at 48 hrs by LC-MS/MS analysis; assay type: ADME, organism-based; design: dose 10 mg/kg, route oral; conditions: in vivo, BLD = below limit of detection; summary of the method: as §4
# [17] = Drug uptake in Sprague-Dawley rat brain at 10 mg/kg, po at 2 hrs by LC-MS/MS analysis; assay type: ADME, organism-based; design: dose 10 mg/kg, route oral; conditions: read-out: Drug uptake
# Summary of the method: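 Overnight-fasted male Sprague–Dawley rats (180–220 g) were dosed 10 mg/kg by gastric intubation of a 5 mg/mL suspension in 0.5% methocellulose. Rats were anesthetized with isoflurane, CSF was taken from the cisterna magna, then they were decapitated. Brain compound levels were measured as in the mouse assay. n = 5.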
# Canis familiaris [18] = assay: Antialzheimer activity in beagle dog assessed as amyloid beta 40 level in cerebrospinal fluid at 20 mg/kg, po at 24 hrs by ELISA relative to control
# Canis familiaris [19] = assay: Antialzheimer activity in beagle dog assessed as amyloid beta 38 level in cerebrospinal fluid at 20 mg/kg, po at 24 hrs by ELISA relative to control
# Canis familiaris [20] = assay: Antialzheimer activity in beagle dog assessed as amyloid beta 38 level in cerebrospinal fluid at 20 mg/kg, po at 8 hrs by ELISA relative to control
# MDR1 [21] = assay: Apparent permeability from basal to apical side of pig LLCPK1 cells expressing MDR1; assay type: ADME, cell-based, Sus scrofa; conditions: LLC-PK1
# Canis familiaris [22] = assay: Antialzheimer activity in beagle dog assessed as amyloid beta 38 level in cerebrospinal fluid at 20 mg/kg, po at 4 hrs by ELISA relative to control
# Plasma = assay: Plasma concentration in CD1 mouse at 30 mg/kg, po at 48 hrs by LC-MS/MS analysis; assay type: ADME, organism-based; design: dose 30 mg/kg, route oral; conditions: in vivo, BLD = below limit of detection; summary of the method: as §5
# Rattus norvegicus [23] = assay: Antialzheimer activity in Sprague-Dawley rat assessed as amyloid beta 38 level in brain at 10 mg/kg, po at 4 hrs by ELISA relative to control; assay type: functional; summary of the method: as §1
# Mus musculus [24] = assay: Antialzheimer activity in CD1 mouse assessed as amyloid beta 42 level in brain at 10 mg/kg, po at 4 hrs by ELISA relative to control; assay type: functional; summary of the method: as §2
# Mus musculus [25] = assay: Inhibition of gamma-secretase in CD1 mouse assessed as total amyloid beta level in brain at 10 mg/kg, po at 4 hrs by ELISA relative to control; assay type: functional; design: scale not given: the % may be the effect or the level left
# Summary of the method: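 Fasted male CD1 SPF mice were dosed orally at 10 or 30 mg/kg in 20% Captisol. Right hemisphere was homogenized in 0.4% DEA/50 mM NaCl and the high-speed supernatant neutralized. Aβtotal ELISA used N-terminal JRF/rAβ/2 capture, biotinylated 4G8 and streptavidin-peroxidase, then a fluorogenic substrate (ex 320/em 420 nm). Standards spanned 10000–0.3 pg/mL. Values are % change vs T = 0 h, n = 4.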
# Liver microsomes = assay: Drug metabolism in human liver microsome assessed as reactive metabolite formation by cyanide-trapping assay; assay type: ADME
# Rattus norvegicus [26] = assay: Antialzheimer activity in Sprague-Dawley rat assessed as amyloid beta 42 level in CSF at 10 mg/kg, po at 25 hrs by ELISA relative to control; assay type: functional; summary of the method: as §1
# [27] = Drug metabolism in dog liver microsomes at 1 uM after 15 mins by ion-trap mass spectrophotometry; assay type: ADME, Canis lupus familiaris, Microsome; conditions: read-out: Drug metabolism
# Sequence of Voltage-gated inwardly rectifying potassium channel KCNH2 (Q12809 whole entry): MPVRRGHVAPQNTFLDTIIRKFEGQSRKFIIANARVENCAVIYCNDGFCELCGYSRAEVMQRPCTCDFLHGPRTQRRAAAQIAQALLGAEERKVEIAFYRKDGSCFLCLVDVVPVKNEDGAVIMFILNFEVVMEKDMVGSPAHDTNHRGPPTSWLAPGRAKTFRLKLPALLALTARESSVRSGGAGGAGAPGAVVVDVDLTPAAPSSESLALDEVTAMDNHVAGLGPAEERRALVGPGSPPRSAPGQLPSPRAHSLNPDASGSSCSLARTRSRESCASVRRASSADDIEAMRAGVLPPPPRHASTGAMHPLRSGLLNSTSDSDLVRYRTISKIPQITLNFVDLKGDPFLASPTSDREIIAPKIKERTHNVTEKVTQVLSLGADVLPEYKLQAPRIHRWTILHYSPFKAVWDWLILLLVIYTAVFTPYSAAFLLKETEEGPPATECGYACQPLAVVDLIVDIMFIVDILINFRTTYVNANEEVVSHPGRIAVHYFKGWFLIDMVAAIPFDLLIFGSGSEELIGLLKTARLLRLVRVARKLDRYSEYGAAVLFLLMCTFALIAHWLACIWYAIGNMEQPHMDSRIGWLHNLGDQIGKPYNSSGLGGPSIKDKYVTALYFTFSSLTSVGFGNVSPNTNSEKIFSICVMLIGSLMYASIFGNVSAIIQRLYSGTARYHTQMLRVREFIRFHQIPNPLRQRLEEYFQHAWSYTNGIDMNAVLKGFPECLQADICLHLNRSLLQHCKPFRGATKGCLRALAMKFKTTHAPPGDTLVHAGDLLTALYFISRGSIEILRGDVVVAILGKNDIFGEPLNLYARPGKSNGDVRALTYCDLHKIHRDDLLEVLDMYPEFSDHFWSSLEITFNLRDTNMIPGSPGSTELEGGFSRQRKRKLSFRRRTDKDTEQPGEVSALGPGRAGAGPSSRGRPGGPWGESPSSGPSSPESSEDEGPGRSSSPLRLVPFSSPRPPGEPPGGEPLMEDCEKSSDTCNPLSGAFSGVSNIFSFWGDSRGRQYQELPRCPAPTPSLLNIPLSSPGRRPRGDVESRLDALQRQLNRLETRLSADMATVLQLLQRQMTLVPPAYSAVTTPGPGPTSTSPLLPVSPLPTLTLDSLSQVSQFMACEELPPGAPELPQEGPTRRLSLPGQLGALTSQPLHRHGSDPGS
structure (smiles),measurement,setting,value
COc1nc(Nc2cccc3c2nc(-c2ccc(F)cc2)n3C)ccc1-n1cnc(C)c1,IC50,[1],8.5 µM
same,solubility thermodynamic,[2],1170 µg/mL
same,Activity,Rattus norvegicus [3],955%
same,Activity,Mus musculus [4],101%
same,"metabolised at 0.25 h, 1 µM",[5],16%
same,Activity,Mus musculus [6],29%
same,fraction unbound,[7],0.0004
same,solubility thermodynamic,[8],3 µg/mL
same,fraction unbound,[9],0.0003
same,Papp A→B,MDR1 [10],8 ×10⁻⁶ cm/s
same,solubility thermodynamic,[11],< 1 µg/mL
same,bioavailability,[12],100%
same,concentration at 24 h,[13],40 nM
same,Drug uptake,Brain [14],BLD
same,concentration at 8 h,[15],2700 nM
same,Drug uptake,Brain [16],BLD
same,concentration at 2 h,[17],2500 nM
same,Activity,Canis familiaris [18],113%
same,Activity,Canis familiaris [19],114%
same,Activity,Canis familiaris [20],184%
same,Papp B→A,MDR1 [21],4 ×10⁻⁶ cm/s
same,Activity,Canis familiaris [22],134%
same,Cp,Plasma,BLD
same,Activity,Rattus norvegicus [23],114%
same,Activity,Mus musculus [24],49%
same,Activity,Mus musculus [25],94%
same,Drug metabolism,Liver microsomes,Not Active
same,Activity,Rattus norvegicus [26],89%
same,"metabolised at 0.25 h, 1 µM",[27],37%
